The text below walks through data of the RNAGym collection of RNA variant scans (doi:10.1126/science.aae0568).

First the molecules themselves.
B1: tRNA (parent)
chain: GUUCCGUUGGCGUAAUGGUAACGCGUCUCCCUCCUAAGGAGAAGACUGCGGGUUCGAGUCCCGUACGGAACG

Variants at the floor of the assay were thinned out.

The variants in the data set derive from B1. Kind of data set: yeast fitness relative to wild type (ratio to wild type); higher = fitter; tRNA-Arg(CCU), competitive growth, 37 C, YPD. An outline of the steps:
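For this measurement, the tRNA-Arg(CCU) gene was varied by chemical synthesis at a 3% per-site mutation rate across 69 sites, and each variant was placed at the native genomic locus in Saccharomyces cerevisiae. The pooled strains went through a 24-hour competition in YPD at 37°C in six parallel replicates, with amplicons from start and end populations read by 100-nucleotide paired-end sequencing. Darwinian fitness relative to wild type followed from the change in each genotype's frequency. Genotypes needed ≥ 100 starting reads, and estimates < 0.5 were set to 0.5.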
Consider C27A G38C G51C A69U, for which the yeast fitness is no more than 0.5.

Consider A20C C24A C27A A36C, for which the yeast fitness is no more than 0.5.

On to C49A G50C, for which the yeast fitness was determined as 0.572.

With U8A G48C, the yeast fitness amounted to 0.761.

In the case of U8C U28G A40U, the yeast fitness worked out at 0.588.

As for A65C G68C, the yeast fitness was 0.778.

Take U7A A15U A40G: the yeast fitness was no more than 0.5.

For the variant G25A C27G C61G, the yeast fitness worked out at 0.574.

As to G10A U28C C60G, the yeast fitness is no more than 0.5.

A21U C29U G48A U54C: the yeast fitness was no more than 0.5.

With G50A C61A, the yeast fitness is 0.744.

Take C55U G58A U59C C62U: the yeast fitness is no more than 0.5.

As to A21C C34U A65G, the yeast fitness turned out to be 0.532.

In the case of C22U U47A A70G, the yeast fitness was determined as 0.536.

Regarding G23A C30A U64A, the yeast fitness is no more than 0.5.

For the variant U8C C24U A65C, the yeast fitness stood at 0.59.

On to G17A U28C A42C C66U, for which the yeast fitness was no more than 0.5.

For the variant G6A C11A U19A, the yeast fitness was determined as 0.53.

Regarding G12C A43C, the yeast fitness was 0.825.

Turning to C4A A14G U64A A70C, the yeast fitness is no more than 0.5.

A21U U28A A40U C55A A70G: the yeast fitness is no more than 0.5.

As for U7A U32C, the yeast fitness came to 0.764.

Consider C4A C5U C29G C33U U59G A69C, for which the yeast fitness was 0.533.

On to U2C G58C, for which the yeast fitness was 1.05.

Regarding C31A G51C C55G A57U C66U, the yeast fitness came out at 0.564.

As to A15C U59G, the yeast fitness amounted to 0.673.

With U16A U19A C46U C61G, the yeast fitness was 0.571.

Regarding C33G A57G C61G A65G C66U, the yeast fitness is no more than 0.5.

As to A36G A37C A45C C46G, the yeast fitness stood at 0.554.

On to G52A A57C A69U, for which the yeast fitness came out at 0.565.

As for U16A G48U, the yeast fitness came out at 0.754.

For C4G U13G U16C, the yeast fitness was found to be 0.566.

G9A C30G C31G A43G A65G: the yeast fitness is no more than 0.5.

As to G6A G9C A14C C27A C31U C34A A42C C46G, the yeast fitness is no more than 0.5.

Turning to C60G G68A, the yeast fitness was determined as 0.695.

For the variant C31U U32G C33G G58C, the yeast fitness is no more than 0.5.

With C4G G12U A14C C49G A57U C61G, the yeast fitness is no more than 0.5.

On to C11A C24U C60A, for which the yeast fitness is no more than 0.5.

For the variant U28A C31U U32A G52A A57U C60U A65G G68A, the yeast fitness is no more than 0.5.

Regarding C27G C34U A43C A57U G58A C62G, the yeast fitness was no more than 0.5.

Take G23C U28C C29U A69C: the yeast fitness was no more than 0.5.

As to C11U C29G C33U C60U A65U A69U, the yeast fitness is no more than 0.5.

As for C33U G39C G51A C60G, the yeast fitness is no more than 0.5.

On to C34U A36G C55G A57U G67A, for which the yeast fitness was 0.568.

Regarding A21C G25C U26G G50U G56A U59A A70C, the yeast fitness turned out to be 0.541.

With A14U G23U G68C, the yeast fitness stood at 0.514.

Regarding U13C C22G A36U C62U C66U A69C, the yeast fitness was no more than 0.5.

Regarding U19C C33G A57G C61G, the yeast fitness was no more than 0.5.

With A14G C27G C34G A37U U64A, the yeast fitness is 0.667.

C4A A20G: the yeast fitness worked out at 0.859.

On to U8A U13A G48C, for which the yeast fitness is 0.516.

U3C A15G G68C: the yeast fitness was 0.618.

Turning to C11G C24G C27A U28C A65U, the yeast fitness stood at 0.533.

C22U C29A: the yeast fitness was found to be 0.543.

For U16A G41C A45C, the yeast fitness was no more than 0.5.

As for C5U U28G C62U A65G, the yeast fitness is no more than 0.5.

Take G6C A40C A45C: the yeast fitness was no more than 0.5.

Regarding U2A C24U C31G G44A, the yeast fitness was no more than 0.5.

As to G10A C29U C30G C34A U53C, the yeast fitness is no more than 0.5.

For G9A G38C G41C A45G, the yeast fitness was no more than 0.5.

Regarding U13A G23C C27G U53C C61A, the yeast fitness was determined as 0.509.

As for U2A A57G, the yeast fitness turned out to be 0.897.

In the case of G9A C30U A57G, the yeast fitness is no more than 0.5.

As to A14C C24A A37G C60U, the yeast fitness is no more than 0.5.

In the case of U54C A70U, the yeast fitness came out at 0.869.

Turning to G58A A69U, the yeast fitness turned out to be 0.986.

As to C11U A15G C24G C27G C31U G41C C49U, the yeast fitness was no more than 0.5.

For the variant A20U G44C A45G, the yeast fitness amounted to 0.596.

Regarding U8A A14C, the yeast fitness came to 0.692.

In the case of U2C U16C C46G C62G, the yeast fitness was no more than 0.5.

U16C U47A G68A: the yeast fitness is no more than 0.5.

Turning to G39C G51C, the yeast fitness is 0.568.

With A20G A65U G68C, the yeast fitness is 0.556.

In the case of C4U C49A, the yeast fitness was found to be 0.787.

On to G17A G63A, for which the yeast fitness was determined as 0.744.

A15G A37U A40C A43C: the yeast fitness was no more than 0.5.

Regarding A36C A43C C61G A70G, the yeast fitness is no more than 0.5.

With A20C C33U A37G C49G A57G, the yeast fitness was no more than 0.5.

On to G6A A40U, for which the yeast fitness is 0.823.

Turning to C29A C31G, the yeast fitness came to 0.677.

For A37C A42C C66U, the yeast fitness is 0.712.

Turning to U7G C29A C34A C62A, the yeast fitness is no more than 0.5.

C11U A15G A65C: the yeast fitness was 0.713.

With G10A U28A, the yeast fitness is 0.633.

Turning to G39C G58A, the yeast fitness was 0.876.

For the variant C4U A14G A36C C46G C61G, the yeast fitness was determined as 0.544.

On to C31U G44A, for which the yeast fitness was found to be 1.02.

In the case of C46G U53A, the yeast fitness turned out to be 0.75.

Regarding G25A C29U A65G, the yeast fitness is 0.704.

On to A14U A15C A40G U47C G56C G67C, for which the yeast fitness is no more than 0.5.

For C4U G10C U47C U59A A69U, the yeast fitness is no more than 0.5.

C31A A36G: the yeast fitness worked out at 0.78.

In the case of C11G C24A U28G A36G G63A, the yeast fitness was no more than 0.5.

Consider G12A A20G C24U C27A A70U, for which the yeast fitness was no more than 0.5.

As for U19A U54A, the yeast fitness stood at 0.706.

With U7A G9C G17C C34A G44A C46U G68A, the yeast fitness was no more than 0.5.

In the case of C31A U54C, the yeast fitness was 0.562.

In the case of A43U G51C C61G, the yeast fitness worked out at 0.593.

Turning to G23C C31U G48A C49U, the yeast fitness was no more than 0.5.

Regarding C4A C27G G52A, the yeast fitness came to 0.713.

Take G9C U13A G25A A40C A57C C61G G67A: the yeast fitness is no more than 0.5.

U7A A14U U16C A42U: the yeast fitness is no more than 0.5.

A37G G63C A65U: the yeast fitness is no more than 0.5.

Turning to C24U G25A C30U C46A A69U, the yeast fitness was determined as 0.611.

In the case of C5U A21G C29U C31A G51C, the yeast fitness was no more than 0.5.

For U7G A57G, the yeast fitness worked out at 0.72.

Take C4G C5A A21U C34G: the yeast fitness is no more than 0.5.

For the variant U16C G52C A70G, the yeast fitness is no more than 0.5.

As to U2G A15G G17A U28A C29U A45C A69C, the yeast fitness was no more than 0.5.

As to G12A A43G A69U, the yeast fitness was 0.803.

Consider C31A U53G A57G, for which the yeast fitness is no more than 0.5.

In the case of U3C G10U U26C A42U, the yeast fitness is no more than 0.5.

On to C5G C11A A40C U64C, for which the yeast fitness is no more than 0.5.

In the case of U28G C29U G50C, the yeast fitness was no more than 0.5.

On to A45U G56C G58A A65U, for which the yeast fitness worked out at 0.5.

On to G23A C30U C33A A43G G48C A57G, for which the yeast fitness was no more than 0.5.

With C30G A69C A70G, the yeast fitness is no more than 0.5.

C24A C62A: the yeast fitness came to 0.598.

For A15G G17A A69C, the yeast fitness is 0.586.

As for C5U U28G C61G, the yeast fitness stood at 0.58.

Consider C31U A37C, for which the yeast fitness worked out at 0.761.

As for A57C C61G A69C, the yeast fitness is no more than 0.5.

Regarding C4G A15G, the yeast fitness came to 0.732.

Consider G9A C27G C31U C46G G51C A70U, for which the yeast fitness was no more than 0.5.

With C29U C30A C61U, the yeast fitness was no more than 0.5.

As to A20U C29G A43U, the yeast fitness was determined as 0.612.

Regarding U3C U59A C61G, the yeast fitness turned out to be 0.587.

For U3G U28C C62U, the yeast fitness worked out at 0.638.

Turning to C22A C33G A43C C49U U64C, the yeast fitness is no more than 0.5.

Turning to U3A C33U G44A, the yeast fitness is no more than 0.5.

For the variant A20G C60U C62U, the yeast fitness is no more than 0.5.

Consider U28C G39C G44C, for which the yeast fitness is 0.529.

With C24U C31U A40C A57C C61A G67A, the yeast fitness is no more than 0.5.

Consider C34G U54A, for which the yeast fitness amounted to 0.563.

Regarding C5G G18A G25A C61U A69G, the yeast fitness turned out to be 0.574.

For C33G A36C C49A C60G A70U, the yeast fitness was no more than 0.5.

With U53G A65U, the yeast fitness amounted to 0.635.

Turning to G6C C11G A15G G68C, the yeast fitness amounted to 0.503.

For C24A C29G U54A, the yeast fitness was 0.568.

For G6A C11A A15G C49G G51C, the yeast fitness was no more than 0.5.

For A20G C29G G50A A70U, the yeast fitness was no more than 0.5.

In the case of G6A U26G G48A C61U, the yeast fitness was 0.684.

In the case of C24U C30G G51A C60U G67A, the yeast fitness was no more than 0.5.

Turning to U19A C46U C49G, the yeast fitness came to 1.07.

As for A20C C31G G48A G50C C60G, the yeast fitness came out at 0.722.

With A20U C24A G51C, the yeast fitness was no more than 0.5.

Take C11U U19C C61G A65C: the yeast fitness is no more than 0.5.

For U8C G12C C62U, the yeast fitness stood at 0.587.

As to C29G A37G A57U, the yeast fitness turned out to be 0.617.

On to U8A A20C U35A G38C A69U, for which the yeast fitness was 0.597.

On to C5G G51A A69U, for which the yeast fitness is 0.528.

Consider C4G G12A C24U A70C, for which the yeast fitness is no more than 0.5.

Take U2A C5A C55U: the yeast fitness was no more than 0.5.

On to G41C C61G, for which the yeast fitness was determined as 0.793.

In the case of U2G C11U A20C A70C, the yeast fitness turned out to be 0.667.

With U28C A65U, the yeast fitness is 0.855.

C30G A40U A70U: the yeast fitness was 0.526.

As to G10C C11A C34A G51A C61G A69U, the yeast fitness is no more than 0.5.

Take C24U A37G A70U: the yeast fitness amounted to 0.536.

As to C30U G39A A40G U53C G67A, the yeast fitness was no more than 0.5.

C11U C22U A65U A69U: the yeast fitness is no more than 0.5.

For the variant C22U A42U G51C C62U, the yeast fitness is no more than 0.5.

With G9C C22G C33G G63C, the yeast fitness is no more than 0.5.

For C4U G23C G51A A69G, the yeast fitness was 0.586.

Turning to C5A A21G G67C, the yeast fitness stood at 0.933.

In the case of C4A G12C U19C C24G A43U C61A, the yeast fitness was 0.502.

As to U2G U7C G18C A42U C49G, the yeast fitness was no more than 0.5.
